The record followed here is ChEMBL document CHEMBL3576792, “Enhancement of antibiotic activity against multidrug-resistant bacteria by the efflux pump inhibitor 3,4-dibromopyrrole-2,5-dione isolated from a Pseudoalteromonas sp” (J Nat Prod, 2015).

The subject of test [1] is Escherichia coli K-12. Nature of the test: Inhibition of AcrAB-TolC pump in Escherichia coli K-12 AG100 assessed as increase in intracellular H33342 fluorescence at 0.06 ug/ml after 60 mins by efflux inhibition assay. In kind it is cell-based. An outline of the steps: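 AG100 (wild-type K-12) or AG100A (ΔacrAB) cells were grown in Luria broth at 37 °C and 200 rpm to OD600 1.0, PBS-washed and diluted to OD600 0.3. Cells took up 2.5 μM Hoechst 33342 with 22 mM glucose at 37 °C for about 30 min, then compound (0.06–64 μg/mL) or PAβN (15.6 μg/mL) was added. Fluorescence (Ex 350/Em 460 nm) was followed for 60 min and corrected for background. The last four time points were compared to dye-only control by ANOVA with Dunnett's test, run in duplicate.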

Test [2] deals with Escherichia coli. Briefly: Potentiation of erythromycin-induced antibacterial activity Escherichia coli AG102 overexpressing AcrAB-TolC assessed as erythromycin MIC by p-iodonitrotetrazolium chloride colorimetric assay. It counts as functional. In short, it runs like this: (§1)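 Checkerboard microdilution in Mueller-Hinton broth: two-fold dilutions of antibiotic crossed with dilutions of test compound above, at and below their MICs. Growth was read by INT colorimetric assay, with MIC as the lowest concentration showing no visible growth. FICs and FIC index were derived from these MICs. ΔBC/pABM and ΔBC/pXYM strains were grown with 100 μg/mL ampicillin and 1 mM IPTG.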

The subject of test [3] is Escherichia coli. Briefly: Potentiation of kanamycin-induced antibacterial activity Escherichia coli transformed with plasmid carrying MG1655 deltaBC/pXYM assessed as kanamycin MIC by p-iodonitrotetrazolium chloride colorimetric assay. In kind it is functional. An outline of the steps:
as §1

The test system of test [4] is Escherichia coli K-12. Nature of the test: Inhibition of AcrAB-TolC pump in Escherichia coli K-12 AG100 assessed as inhibition of H33342 accumulation at 1 ug/ml after 60 mins by accumulation assay. An outline of the steps: (§2)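 AG100 (wild-type K-12) or AG100A (ΔacrAB) grown in Luria broth at 37 °C and 200 rpm to OD600 1.0, PBS-washed, diluted to OD600 0.3. Cells given 2.5 μM H33342 with 22 mM glucose at 37 °C for ~30 min until stable, then compound (0.06–64 μg/mL) added. Fluorescence (Ex 350/Em 460) read for 60 min, background subtracted. Final 4 time points averaged; one-way ANOVA/Dunnett vs Hoechst-only; n = 8.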

Test [5] relates to Escherichia coli K-12. Briefly: Inhibition of AcrAB-TolC pump in Escherichia coli K-12 AG100 assessed as increase in intracellular H33342 fluorescence at 4 ug/ml after 60 mins by efflux inhibition assay. It counts as cell-based. An outline of the steps:
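Washed AG100 cells loaded for 60 min with 2.5 μM H33342 plus compound (no glucose, 25 °C). They were then pelleted, resuspended in ice-cold PBS and re-exposed to the same compound concentrations with or without glucose at 37 °C. Fluorescence (Ex 350/Em 460) followed for 30 min, no-glucose values subtracted, data normalized to loaded cells.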

Test [6] relates to Escherichia coli. Nature of the test: Potentiation of piperacillin-induced antibacterial activity Escherichia coli AG102 overexpressing AcrAB-TolC by p-iodonitrotetrazolium chloride colorimetric assay. In kind it is functional.
Test [7] concerns Escherichia coli. Briefly: Potentiation of piperacillin-induced antibacterial activity Escherichia coli transformed with plasmid carrying MG1655 deltaBC/pXYM assessed as piperacillin MIC by p-iodonitrotetrazolium chloride colorimetric assay. It counts as functional. An outline of the steps:
as §1

The subject of test [8] is Escherichia coli. Briefly: Potentiation of levofloxacin-induced antibacterial activity Escherichia coli transformed with plasmid carrying MG1655 deltaBC/pXYM MIC by p-iodonitrotetrazolium chloride colorimetric assay. It counts as functional.
The subject of test [9] is Escherichia coli K-12. Nature of the test: Inhibition of AcrAB-TolC pump in Escherichia coli K-12 AG100 assessed as […] at 0.06 ug/ml after 60 mins by accumulation assay. An outline of the steps: as §2
Test [10] deals with Escherichia coli. Nature of the test: Potentiation of erythromycin-induced antibacterial activity Escherichia coli AG102 overexpressing AcrAB-TolC by p-iodonitrotetrazolium chloride colorimetric assay. It counts as functional.
The test system of test [11] is Escherichia coli. Briefly: Antibacterial activity against Escherichia coli transformed with plasmid carrying MG1655 deltaBC/pABM by p-iodonitrotetrazolium chloride colorimetric assay. It counts as functional. In short, it runs like this:
(§3)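 Two-fold broth microdilution in Mueller-Hinton broth, read by p-iodonitrotetrazolium chloride colorimetric assay. MIC is the lowest concentration giving no visible growth. MG1655 ΔacrB ΔtolC strains carrying pABM or pXYM were always cultured with 100 μg/mL ampicillin and 1 mM IPTG. Medium, inoculum and 1% DMSO (final) served as negative control.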

In test [12] the test system is Escherichia coli. Nature of the test: Antibacterial activity against Escherichia coli AG102 overexpressing AcrAB-TolC by p-iodonitrotetrazolium chloride colorimetric assay. In kind it is functional. An outline of the steps:
as §3

Test [13] relates to Escherichia coli. Briefly: Antibacterial activity against Escherichia coli transformed with plasmid carrying MG1655 deltaBC/pXYM by p-iodonitrotetrazolium chloride colorimetric assay. In kind it is functional. In short, it runs like this:
as §3

Test [14] deals with Escherichia coli. Briefly: Potentiation of ciprofloxacin-induced antibacterial activity Escherichia coli transformed with plasmid carrying MG1655 deltaBC/pABM by p-iodonitrotetrazolium chloride colorimetric assay. It counts as functional.
Test [15] concerns Escherichia coli. Briefly: Potentiation of oxacillin-induced antibacterial activity Escherichia coli transformed with plasmid carrying MG1655 deltaBC/pABM assessed as oxacillin MIC by p-iodonitrotetrazolium chloride colorimetric assay. In kind it is functional, organism-based. In short, it runs like this: as §1
Test [16] concerns Escherichia coli. Nature of the test: Potentiation of oxacillin-induced antibacterial activity Escherichia coli transformed with plasmid carrying MG1655 deltaBC/pABM by p-iodonitrotetrazolium chloride colorimetric assay. It counts as functional, organism-based. An outline of the steps: as §1
For test [17], the system named is Escherichia coli. Nature of the test: Potentiation of kanamycin-induced antibacterial activity Escherichia coli AG102 overexpressing AcrAB-TolC by p-iodonitrotetrazolium chloride colorimetric assay. It counts as functional.
Test [18] concerns Escherichia coli. Nature of the test: Potentiation of ciprofloxacin-induced antibacterial activity Escherichia coli transformed with plasmid carrying MG1655 deltaBC/pXYM by p-iodonitrotetrazolium chloride colorimetric assay. In kind it is functional.
Test [19] has as its system Escherichia coli. Briefly: Effect on intracellular H33342 accumulation in Escherichia coli AG100A delta acrAB mutant at 1 ug/ml after 60 mins by accumulation assay. In kind it is functional. An outline of the steps:
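Cells grown in Luria broth at 37 °C, 200 rpm to OD600 1.0, then washed twice in PBS and diluted in glucose-free PBS to OD600 0.3. H33342 was used at 2.5 μM with 22 mM glucose at 37 °C and allowed to accumulate for ~30 min. Compound was then added and fluorescence (Ex 350/Em 460 nm) followed for 60 min. Values are the mean RFU of the final 4 min, after media-plus-compound background was subtracted. Run in duplicate, n = 8.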

Each structure is given as a SMILES string. In brackets after ≈: the same amount, converted by molar mass. Activity calls are given as the source filed them. The calls are words filed in the database; no cut-off is given here.

As for `O=C1NC(=O)C(Br)=C1Br`, the RFU with Escherichia coli K-12 [1] was -422; in the test on Escherichia coli K-12 [4], 1010; in the test with Escherichia coli K-12 [5] it was -101; with Escherichia coli K-12 [9], 758; in the test on Escherichia coli [19] it was 1070. The MIC – broadly, the lowest concentration that inhibits growth of the organism – in the test on Escherichia coli [2] was determined as 128 µg/mL; in the test with Escherichia coli [3], 32 µg/mL; in the test with Escherichia coli [7], 256 µg/mL; in the test with Escherichia coli [11], 256 µg/mL (≈ 1000 µM); in the test with Escherichia coli [12] it was 256 µg/mL (≈ 1000 µM); in the test with Escherichia coli [13], 128 µg/mL (≈ 502 µM). In addition, the “fractional inhibitory concentration index (FICI)” value stood at 0.75 in the test on Escherichia coli [6]; 0.19 in the test on Escherichia coli [8]; 0.38 in the test with Escherichia coli [10]; 0.75 in the test on Escherichia coli [14]; 0.27 with Escherichia coli [17]; 0.19 in the test on Escherichia coli [18]. In the test with Escherichia coli [15], the MIC result was “inactive”. In addition, the “fractional inhibitory concentration index (FICI)” value in the test with Escherichia coli [16] was “inactive”.
